Screening results as filed in PubChem BioAssay.
Shown is part of a subset that was picked to be rich in hits.
PKD1 inh = PKD1 (human) kinase inhibition; inhibition, % (concentration not given with the values); PKD1 kinase fluorescence polarization assay; Q15139; 200,000 tested, 0.056% active
ABCB1 block = blocks JC-1 efflux by human ABCB1 transporter. CCRF-Adr cells, flow cytometry. inhibition, % at 6.6 µM. 190,000 tested, 0.067% active; in the data active = inhibition above about 40%;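 also: higher value means more JC-1 retained so stronger ABCB1 efflux block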
Avidin fluor = compound fluoresces at 488/530 nm on avidin beads; compound fluorescence 488/530 nm, flow cytometry; hits give high values; fluorescence (KMESF) at 10 µM; 220,000 tested, 0.38% active; in the data active = fluorescence above about 47
Lmaj promast = inhibitors of Leishmania major promastigote growth; Leishmania major promastigotes, resazurin fluorescence viability; inhibition, % at 10 µM; 200,000 tested, 9% active; AID 1063;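 also: promastigotes grown with compound for 44 hours at 28 °C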
GSH bead fluor = compound fluoresces at 488/530 nm on GSH beads; GSH beads flow cytometry, compound fluorescence 488/530 nm; hits give high values; fluorescence (KMESF) at 10 µM; 190,000 tested, 0.25% active; AID 1776; in the data active = fluorescence above about 89;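 also: glutathione beads carrying GST-tagged Bcl family fusion proteins plus one bare bead set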
ABCG2 block = inhibitors of human ABCG2 transporter, ABCB1 counter-screen; 190,000 tested, 0.1% active; Q9UNQ0; inhibition, % at 6.6 µM; IgMXP3 cells, JC-1 efflux, flow cytometry;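 active = inhibition above 80%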
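test system = two drug-resistant human cell lines, ABCG2 and ABCB1 | amount = 3 million cells/mL final, two lines in 1:1 ratio | reagent = JC-1 transporter substrate | doses = one concentration, 6.6 µM final | incubation = 10 min at 25 °C | signal = flow cytometric JC-1 green MFI at 530 nm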
Large screens that a line does not name were inactive. Rule as the data show it, unless noted: active = inhibition above about 50%; inactive = the rest.

CN(C)CCCNC(=O)c1cc2sc3ccccc3c2s1	Lmaj promast 91.8
Cn1nnnc1SCC(=O)Nc1ccc(Oc2ccccc2)cc1	Lmaj promast 93
S=C(Nc1ccccc1Oc1ccccc1)NC1CCCC1	Lmaj promast 60.7
Clc1cccc(NCc2cn3cccnc3n2)c1	none
Cc1ccn2c(Nc3ccccc3)c(-c3ccccn3)nc2c1	Lmaj promast 100.6
OCCC1CN(Cc2c(F)cccc2Cl)CCN1C1CCCCC1 (stereo not given)	Lmaj promast 52.8
O=C(Cn1cc([N+](=O)[O-])nc1[N+](=O)[O-])N1CCN(c2ccccc2)CC1	Lmaj promast 100
CC(=O)Nc1ccc(Nc2ncnc3c2cnn3-c2ccccc2)cc1	none
CCN1CCN(C(=S)Nc2ccc(C(C)=O)cc2)CC1	none
Cc1ccc(N2CCN(c3ccc(NC(=O)CCC(=O)O)cc3)CC2)cc1	none
N#CC(c1ccccc1)(c1ncc(C(F)(F)F)cc1Cl)N1CCOCC1 (stereo not given)	none
CCOC(=O)c1nnn(CC(=O)Nc2cccc(Cl)c2C)c1C(=O)OCC	none
COC(=O)CNC(=O)c1cc(-c2ccncc2)nc2c(C)c(Cl)ccc12	none
CC(Nc1nc(N2CCN(S(C)(=O)=O)CC2)nc2ccccc12)c1ccccc1 (stereo not given)	none
COc1ccc(NC(=S)N2CCN(C/C=C/c3ccccc3)CC2)cc1	Lmaj promast 86
Cc1nn(Cc2ccccc2)c(C)c1NC(=O)CSc1nc(C2CC2)nc2c1cnn2-c1ccccc1	none
Clc1ccc(Cn2nc(-c3ccccc3)nc2-c2ccccc2)cc1	none
Cc1sc2ncnc(Nc3ccccc3)c2c1C	Avidin fluor 92
Cc1cc(NC(=S)NC(=O)C2CC2)ccc1Br	none
O=C(NC(c1ccccc1)c1ccccc1)c1cccc(S(=O)(=O)NCc2ccccc2)c1	none
CCn1c2ccccc2c2cc(NS(=O)(=O)c3ccccc3C)ccc21	none
COc1cccc2[nH]c3c(N4CCC5(CC4)OCCO5)ncnc3c12	none (no result: PKD1 inh, ABCB1 block, Lmaj promast, GSH bead fluor, ABCG2 block)
CCCCNCCOc1ccccc1-c1ccccc1	Lmaj promast 97
COCCn1c(C)cc(C(=O)COC(=O)c2ccc[nH]c2=O)c1C	Lmaj promast 57.2
CN(C)c1ccnc(N(Cc2ccccc2)Cc2ccccc2)c1C#N	Lmaj promast 98
O=C(CN(c1ccc(F)cc1)S(=O)(=O)c1ccc2c(c1)OCCO2)NCc1ccccc1	Lmaj promast 95.8
CC1CCc2nc3sc4c(c3c(N)c2C1)CCCC4 (stereo not given)	Lmaj promast 91.8
CCOC(=O)CSc1nnc(NC(=O)c2cccc([N+](=O)[O-])c2C)s1	none
O=C(CN1CCOCC1)N1CCN(C(=O)CN2CCOCC2)CC1	none (no result: ABCB1 block, Avidin fluor, GSH bead fluor, ABCG2 block)
O=C(NCCc1ccccc1F)C1CCCN1S(=O)(=O)c1ccc2ccccc2c1 (stereo not given)	Lmaj promast 57.4
CCCN1CCN(C(=S)Nc2ccc(SC(F)F)cc2)CC1	Lmaj promast 90
CCOC(=O)C1CCCN(CCC(=O)Nc2ccc3c(c2)CCC3)C1 (stereo not given)	Lmaj promast 90
COC(=O)c1[nH]c2cccc(OC)c2c1NC(=O)CCN1CCSCC1	none (no result: PKD1 inh, ABCB1 block, Lmaj promast, GSH bead fluor, ABCG2 block)
Cc1ccc(C(NC(=O)C2CCCCC2)c2c(O)ccc3ccccc23)cc1 (stereo not given)	Lmaj promast 97.4
Nc1nc(-c2ccc3c(c2)CCCC3)cs1	GSH bead fluor 263
COc1ccc(-c2ccc(/C=C(\NC(=O)c3ccccc3)C(=O)N3CCOCC3)o2)cc1	none
CCOCCCNC(=O)C1CCCN1S(=O)(=O)c1ccc(Cl)cc1 (stereo not given)	Lmaj promast 93.3
Cn1c(/C=C/c2ccc([N+](=O)[O-])o2)nc2ccccc2c1=O	Lmaj promast 100
